Source: PubChem BioAssay
Myeloid diff MLP – compounds promoting myeloid differentiation; calls only at 10 µM; 1% of 360,000 active; ER-HoxA9 myeloid progenitors, lysozyme-GFP differentiation, flow cytometry; AID 624256;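 active means normalized GFP-positive differentiation at or above the plate's own cutoff, the solvent-only control mean plus 3 SD; inconclusive means no clear call, values can overlap the other calls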;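 further: cells exposed to compound for four days before flow analysis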
ABCB6 inh 2 – human ABCB6 transporter inhibition | Q9NP58 | AID 602162 | 0.19% of 360,000 active | K562-ABCB6 porphyrin accumulation, flow cytometry, 1 h; active compounds read low | fluorescence ratio to DMSO, % at 10 µM;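 active means fluorescence ratio to DMSO below 75%, the collection mean minus 3 SD; inconclusive means too few cells collected in the well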;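 further: signal is porphyrin accumulated inside mitochondria; lower ratio means ABCB6 inhibition with less porphyrin fluorescence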
Target sequence (Q9NP58 whole entry, looked up): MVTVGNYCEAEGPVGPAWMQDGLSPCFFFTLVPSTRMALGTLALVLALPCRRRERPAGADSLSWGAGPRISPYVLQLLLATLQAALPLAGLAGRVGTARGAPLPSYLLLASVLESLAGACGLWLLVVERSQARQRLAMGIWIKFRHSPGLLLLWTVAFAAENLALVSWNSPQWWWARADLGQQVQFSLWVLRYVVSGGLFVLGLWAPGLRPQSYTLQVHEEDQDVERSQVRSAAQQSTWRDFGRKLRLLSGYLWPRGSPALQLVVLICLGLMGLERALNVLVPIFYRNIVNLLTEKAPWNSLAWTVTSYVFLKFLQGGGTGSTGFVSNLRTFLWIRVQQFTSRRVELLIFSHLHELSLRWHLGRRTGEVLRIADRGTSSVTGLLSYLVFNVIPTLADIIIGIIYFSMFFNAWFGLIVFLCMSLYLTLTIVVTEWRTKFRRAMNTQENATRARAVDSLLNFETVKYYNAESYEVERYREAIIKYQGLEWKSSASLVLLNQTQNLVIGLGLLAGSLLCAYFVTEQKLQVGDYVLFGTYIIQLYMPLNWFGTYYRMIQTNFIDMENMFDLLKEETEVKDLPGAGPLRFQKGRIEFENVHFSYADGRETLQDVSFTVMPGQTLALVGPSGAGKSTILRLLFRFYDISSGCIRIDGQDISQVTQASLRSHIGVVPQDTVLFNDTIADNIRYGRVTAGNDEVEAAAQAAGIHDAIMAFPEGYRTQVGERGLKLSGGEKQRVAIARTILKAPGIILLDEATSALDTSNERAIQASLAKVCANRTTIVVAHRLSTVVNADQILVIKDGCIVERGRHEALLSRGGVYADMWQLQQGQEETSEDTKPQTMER
XiGFP reactiv – X-chromosome reactivation activator; XiGFP mouse fibroblasts, % GFP-positive cells imaging, 3 d; cells co-treated with 5-aza-dC sensitizer; scaled so ellipticine positive control = 100%; activation, % at 7.58 µM; 0.055% of 360,000 active; AID 743238;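 active means mean normalized replicate activation at least 10% and every replicate at or above 10%; inconclusive means only one of the two criteria met; inactive means mean below 10% and not all replicates reach 10%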
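Material: SV40-immortalized XiGFP fibroblast cells, line 68-5-11 | Buffer or medium: DMEM containing 5-aza-dC | Dosing: One concentration, pinned | Times: 3 d treatment, 15 min room-temperature fixation | Controls: Ellipticine 6 µM positive control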
A number is an active result. Only a selection was taken, and hits are over-represented in it overall.

`CC(=O)N(C)C[C@H]1Oc2ccc(NS(C)(=O)=O)cc2C(=O)N(C)C[C@H]1C` gave XiGFP reactiv inactive.
For Nc1c(C(=O)NCc2ccccc2)c2nc3ccccc3nc2n1-c1ccc2c(c1)OCO2 the results were Myeloid diff MLP active and ABCB6 inh 2 inactive.
Cc1ccc(N(C(=O)CNC(=O)c2ccco2)C(C(=O)NC2CCCC2)c2cccnc2)c(C)c1 (stereo not given) was read as Myeloid diff MLP active, ABCB6 inh 2 inactive and XiGFP reactiv inactive.
`COc1cc(CNc2ccc(S(N)(=O)=O)cc2)ccc1OCc1ccccc1F` gave Myeloid diff MLP inactive, ABCB6 inh 2 inactive and XiGFP reactiv inactive.
For Cc1ccc(S(=O)(=O)N(C)C[C@H]2OCCCC[C@H](C)Oc3ccc(NC(=O)Cc4ccccc4)cc3C(=O)N([C@@H](C)CO)C[C@H]2C)cc1 the results were XiGFP reactiv inactive.
CSc1nc(SCC(=O)NCc2ccco2)c2c3c(sc2n1)CN(C)CC3 was read as Myeloid diff MLP inactive and ABCB6 inh 2 72.
COc1ccc(CN(C)C[C@H]2OCCCC[C@H](C)Oc3ccc(NS(=O)(=O)c4ccc(Cl)cc4)cc3C(=O)N([C@@H](C)CO)C[C@@H]2C)cc1 was read as XiGFP reactiv inactive.
For COc1ccccc1-c1ccc2c(c1)C(C)(Cc1cc(Cl)ccc1C(F)(F)F)C(=O)N2 (stereo not given) the results were Myeloid diff MLP inactive, ABCB6 inh 2 inactive and XiGFP reactiv inactive.
`CCN(CC)c1ccc2cc(-c3nnc(-c4ccccc4)o3)c(=O)oc2c1` gave Myeloid diff MLP active and ABCB6 inh 2 inactive.
For COc1ccccc1C(=O)Nc1ccc2c(c1)nc1n2CCN(C2CCCCC2)C1 the results were Myeloid diff MLP active, ABCB6 inh 2 inactive and XiGFP reactiv inactive.
For NNC(=O)c1ccc(Cn2cc(Br)c(N)n2)cc1 the results were Myeloid diff MLP active, ABCB6 inh 2 inactive and XiGFP reactiv inactive.
CO[C@@H]1CN(C)C(=O)c2ccc(NC(=O)C3CC3)cc2OC[C@@H](C)N(C(=O)NC(C)C)C[C@@H]1C was read as XiGFP reactiv inactive.
`C[C@H](CO)N1C[C@H](C)[C@H](CN(C)C(=O)Nc2ccc(F)cc2)Oc2ccc(N(C)C)cc2C1=O` gave XiGFP reactiv inactive.
`O=C(Cc1ccccn1)N[C@@H]1CC[C@H](CCNC(=O)c2cc(Cl)cc(Cl)c2)O[C@@H]1CO` gave XiGFP reactiv inactive.
COc1ccc2c3c(n(C)c2c1)[C@H](CO)N(Cc1ccncc1)CC31CCN(C(=O)Cc2ccncc2)CC1 was read as XiGFP reactiv inactive.
Screening Cc1ccc(NCc2nnc(SCC(=O)NNC(=O)Cc3ccccc3)n2C)cc1 returned Myeloid diff MLP active, ABCB6 inh 2 inactive and XiGFP reactiv 21.
Screening CC(=O)N1CC2(C1)[C@H](c1ccc(-c3cccc(F)c3)cc1)[C@@H](CO)N2CC1CC1 returned XiGFP reactiv inactive.
Screening Cc1cc(/C=C2/SC(=S)N(c3ccc([N+](=O)[O-])cc3)C2=O)c(C)n1-c1cccnc1 returned Myeloid diff MLP inactive, ABCB6 inh 2 inactive and XiGFP reactiv inactive.
`Cc1cccc(NC(=O)CS(=O)(=O)c2cn(C)c3ccccc23)c1` gave Myeloid diff MLP inactive, ABCB6 inh 2 inactive and XiGFP reactiv inactive.
CC[C@]12c3[nH]c4ccccc4c3CCN1C(=O)C(CC(=O)NCCc1ccccn1)C[C@@H]2C(=O)N1CCN(C(=O)C2CC2)CC1 (stereo not given in full) was read as Myeloid diff MLP inactive, ABCB6 inh 2 inactive and XiGFP reactiv inactive.
Cc1cc(C)nc(NC(=O)/C=C/c2ccccc2Cl)c1 was read as Myeloid diff MLP inactive, ABCB6 inh 2 inactive and XiGFP reactiv inactive.
For Cc1ccccc1-c1ccc2c(c1)O[C@@H](CN(C)C(=O)Nc1ccc(F)cc1)[C@@H](C)CN([C@@H](C)CO)S2(=O)=O the results were XiGFP reactiv inactive.
`CCN/N=C(\Cc1nc2ccccc2[nH]1)c1ccccc1` gave Myeloid diff MLP inactive, ABCB6 inh 2 inactive and XiGFP reactiv inactive.
Screening COc1ccccc1NC(=O)N[C@H]1CC[C@@H](CC(=O)N[C@H](C)c2ccccc2)O[C@H]1CO returned XiGFP reactiv inactive.
CNC(=O)C[C@@H]1CC[C@H]2[C@@H](COc3ccc(NC(=O)C4CCCCC4)cc3C(=O)N2C)O1 was read as XiGFP reactiv inactive.
Screening COCC(=O)Nc1ccc2c(c1)C(=O)N(C)[C@@H]1CC[C@@H](CC(=O)NC3CCCC3)O[C@H]1CO2 returned XiGFP reactiv inactive.
COc1ccc(CNC(=O)C[C@@H]2CC[C@H](NC(=O)Nc3ccc4c(c3)OCO4)[C@@H](CO)O2)cc1 was read as XiGFP reactiv inactive.
Screening C/C=C/c1ccc([C@H]2[C@@H](CNC(=O)C3CC3)N(C(=O)NCCC)[C@H]2CO)cc1 returned XiGFP reactiv inactive.
Screening Cc1cc(/C=C2/SC(=S)N(c3cccc(Cl)c3)C2=O)c(C)n1-c1cccnc1 returned Myeloid diff MLP active and ABCB6 inh 2 inactive.
Screening CCOC(=O)c1c(NC(=O)c2ccccc2)sc2c(O)c(CN(CC)CC)ccc12 returned Myeloid diff MLP inactive and ABCB6 inh 2 69.
For COC(=O)c1ccc(CN2CC(=O)N3[C@H](CO)[C@@H](c4ccc(-c5ccccc5)cc4)[C@H]3C2)cc1 the results were XiGFP reactiv inactive.
`O=C(/C(=C/c1ccc(Cl)cc1)c1nc2ccccc2[nH]1)c1ccccc1` gave Myeloid diff MLP active and ABCB6 inh 2 inactive.
Screening Nc1ccc(N2CCCC2)c(S(=O)(=O)Nc2cccc(C(F)(F)F)c2)c1 returned Myeloid diff MLP active, ABCB6 inh 2 inactive and XiGFP reactiv inactive.
Screening C[C@@H]1CCCCO[C@@H](CN(C)Cc2ccc3c(c2)OCO3)[C@@H](C)CN([C@@H](C)CO)C(=O)c2cc(NC(=O)Nc3cccc4ccccc34)ccc2O1 returned XiGFP reactiv inactive.
`O=C(Cc1cccc(C(F)(F)F)c1)Nc1ccc(S(=O)(=O)N2CCCC2)cc1` gave Myeloid diff MLP inactive, ABCB6 inh 2 inactive and XiGFP reactiv inactive.
CCOc1ccc2c(c1)ncn2Cc1ccccc1 was read as Myeloid diff MLP inactive, ABCB6 inh 2 inactive and XiGFP reactiv inactive.
For Cc1cc(C)cc(N(C(=O)Cc2cccs2)C(C(=O)NC2CCCC2)c2ccc(C)o2)c1 (stereo not given) the results were Myeloid diff MLP inactive and ABCB6 inh 2 inactive.
For CCN(CC)C(=O)CCn1nc(-c2ccc(C)cc2)c2ccccc2c1=O the results were Myeloid diff MLP inactive and ABCB6 inh 2 inactive.
Cc1cc(NC(=O)CSc2nnc(-c3ccncc3)n2C)n(-c2ccccc2)n1 was read as Myeloid diff MLP active, ABCB6 inh 2 inactive and XiGFP reactiv inactive.
`CCC(=O)N1[C@H](CO)[C@H](c2ccc(C3=CCCC3)cc2)[C@H]1CNC(=O)CN(C)C` gave XiGFP reactiv inactive.
Screening c1ccc(-c2cnn3c(-c4ccccc4)c(-c4ccccc4)nc3n2)cc1 returned Myeloid diff MLP active, ABCB6 inh 2 inactive and XiGFP reactiv 99.
`O=C(Nc1cccnc1)c1ccc2nc(-c3ccccc3)c(-c3ccccc3)nc2c1` gave Myeloid diff MLP active, ABCB6 inh 2 inactive and XiGFP reactiv inactive.
`C[C@@H]1CN([C@@H](C)CO)C(=O)c2cc(NC(=O)CCC(F)(F)F)ccc2O[C@@H](C)CCCCO[C@@H]1CN(C)Cc1ccc(C(F)(F)F)cc1` gave XiGFP reactiv inactive.
`O=C(Cc1cccnc1)N1CC(=O)N2[C@H](CO)[C@@H](c3ccc(-c4cccc(F)c4)cc3)[C@@H]2C1` gave XiGFP reactiv inactive.
Screening CSc1cccc(N2CC(C(=O)N(Cc3nnc(-c4ccccc4Cl)o3)C3CC3)CC2=O)c1 (stereo not given) returned Myeloid diff MLP active, ABCB6 inh 2 inactive and XiGFP reactiv inactive.
